Experiments:
[1] = target: T1, Adrenergic receptor alpha-2 (Rattus norvegicus, UniProt P22086+P19328+P22909); experiment: Displacement of [3H]-Clonidine from alpha2 adrenergic receptor in rat brain cerebral cortex membranes by liquid scintillation counting analysis; format: cell membranes, Membrane
T1 sequence (P22086 whole entry): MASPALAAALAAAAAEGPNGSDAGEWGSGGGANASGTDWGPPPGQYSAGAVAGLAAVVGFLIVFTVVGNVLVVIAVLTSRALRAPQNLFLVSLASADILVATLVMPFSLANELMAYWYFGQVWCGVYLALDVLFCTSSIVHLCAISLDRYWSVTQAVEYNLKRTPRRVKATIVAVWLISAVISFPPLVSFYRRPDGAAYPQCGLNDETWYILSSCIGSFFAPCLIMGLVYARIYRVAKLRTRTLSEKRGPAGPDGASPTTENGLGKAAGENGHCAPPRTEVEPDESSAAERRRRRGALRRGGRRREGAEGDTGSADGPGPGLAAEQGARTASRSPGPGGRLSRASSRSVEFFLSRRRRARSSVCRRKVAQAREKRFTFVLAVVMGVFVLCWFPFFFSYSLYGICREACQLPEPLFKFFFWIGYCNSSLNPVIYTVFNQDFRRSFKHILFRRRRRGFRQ
T1 sequence (P19328 whole entry): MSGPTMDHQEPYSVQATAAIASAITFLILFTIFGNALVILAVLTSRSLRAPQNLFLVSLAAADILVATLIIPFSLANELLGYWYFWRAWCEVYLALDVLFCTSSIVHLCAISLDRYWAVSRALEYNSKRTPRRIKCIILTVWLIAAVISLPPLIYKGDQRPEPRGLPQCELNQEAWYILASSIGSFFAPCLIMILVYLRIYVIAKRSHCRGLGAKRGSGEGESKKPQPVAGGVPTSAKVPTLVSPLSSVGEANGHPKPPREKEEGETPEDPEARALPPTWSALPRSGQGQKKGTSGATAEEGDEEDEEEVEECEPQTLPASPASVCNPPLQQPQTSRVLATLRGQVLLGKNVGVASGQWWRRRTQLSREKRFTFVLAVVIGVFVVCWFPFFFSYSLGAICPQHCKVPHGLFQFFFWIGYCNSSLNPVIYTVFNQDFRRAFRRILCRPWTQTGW
T1 sequence (P22909 whole entry): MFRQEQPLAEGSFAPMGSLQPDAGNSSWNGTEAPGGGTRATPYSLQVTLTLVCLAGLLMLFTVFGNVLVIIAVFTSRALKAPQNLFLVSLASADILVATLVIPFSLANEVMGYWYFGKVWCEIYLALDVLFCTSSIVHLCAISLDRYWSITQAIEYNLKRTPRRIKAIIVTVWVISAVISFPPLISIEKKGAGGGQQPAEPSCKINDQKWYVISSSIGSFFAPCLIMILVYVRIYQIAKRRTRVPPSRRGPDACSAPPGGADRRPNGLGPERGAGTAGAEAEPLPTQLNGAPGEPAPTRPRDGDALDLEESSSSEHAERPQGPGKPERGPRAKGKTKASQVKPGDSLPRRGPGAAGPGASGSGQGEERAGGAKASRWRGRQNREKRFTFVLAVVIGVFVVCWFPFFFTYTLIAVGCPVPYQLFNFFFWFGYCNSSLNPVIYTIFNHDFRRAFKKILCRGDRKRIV
In short: (§1)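 Rat cerebral cortex homogenized in ice-cold 50 mM Tris–HCl (pH 7.6), spun at 20,000 g for 20 min (0–4 °C), resuspended and spun again. Membranes incubated with 0.2 nM [3H]-prazosin (α1) or 2 nM [3H]-clonidine (α2) and seven to eight compound concentrations (10^-11 to 10^-4 M). Non-specific binding defined with 10 µM phentolamine (prazosin) or 10 µM clonidine (clonidine). Ended by GF/C filtration, counted by liquid scintillation. Run in duplicate; Ki from two independent experiments.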

[2] = target: T2, Adrenergic receptor alpha-1 (Rattus norvegicus, UniProt P15823+P23944+P43140); experiment: Displacement of [3H]-Prazosin from alpha1 adrenergic receptor in rat brain cerebral cortex membranes by liquid scintillation counting analysis; format: cell membranes, Membrane; in short: as §1
T2 sequence (P15823 whole entry): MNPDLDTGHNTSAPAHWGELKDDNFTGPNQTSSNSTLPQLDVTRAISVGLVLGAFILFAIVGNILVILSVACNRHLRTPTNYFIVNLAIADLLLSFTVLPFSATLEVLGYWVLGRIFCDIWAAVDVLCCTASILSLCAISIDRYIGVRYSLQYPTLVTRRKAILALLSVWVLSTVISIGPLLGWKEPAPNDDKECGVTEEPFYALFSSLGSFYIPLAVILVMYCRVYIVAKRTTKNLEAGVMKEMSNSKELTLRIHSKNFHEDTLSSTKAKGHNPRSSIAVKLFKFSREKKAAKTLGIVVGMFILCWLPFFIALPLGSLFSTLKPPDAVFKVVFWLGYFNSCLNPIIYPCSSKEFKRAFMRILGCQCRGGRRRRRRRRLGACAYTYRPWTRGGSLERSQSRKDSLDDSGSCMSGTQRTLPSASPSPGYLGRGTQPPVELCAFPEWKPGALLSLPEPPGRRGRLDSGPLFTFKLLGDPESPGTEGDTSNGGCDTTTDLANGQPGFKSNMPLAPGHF
T2 sequence (P23944 whole entry): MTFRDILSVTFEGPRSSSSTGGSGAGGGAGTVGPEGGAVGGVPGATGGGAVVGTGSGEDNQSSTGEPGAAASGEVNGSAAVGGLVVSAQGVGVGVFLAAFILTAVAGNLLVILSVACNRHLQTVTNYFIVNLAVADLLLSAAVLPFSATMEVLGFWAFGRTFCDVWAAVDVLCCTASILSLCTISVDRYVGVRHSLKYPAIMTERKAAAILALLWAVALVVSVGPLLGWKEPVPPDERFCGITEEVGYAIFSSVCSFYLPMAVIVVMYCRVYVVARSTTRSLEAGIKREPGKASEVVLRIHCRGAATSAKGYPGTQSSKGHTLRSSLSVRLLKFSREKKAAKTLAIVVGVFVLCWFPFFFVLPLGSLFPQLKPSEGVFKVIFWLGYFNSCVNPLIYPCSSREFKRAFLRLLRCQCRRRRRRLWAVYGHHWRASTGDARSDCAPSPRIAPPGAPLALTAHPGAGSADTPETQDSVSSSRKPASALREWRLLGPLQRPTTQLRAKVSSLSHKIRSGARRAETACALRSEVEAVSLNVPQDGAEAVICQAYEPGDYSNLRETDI
T2 sequence (P43140 whole entry): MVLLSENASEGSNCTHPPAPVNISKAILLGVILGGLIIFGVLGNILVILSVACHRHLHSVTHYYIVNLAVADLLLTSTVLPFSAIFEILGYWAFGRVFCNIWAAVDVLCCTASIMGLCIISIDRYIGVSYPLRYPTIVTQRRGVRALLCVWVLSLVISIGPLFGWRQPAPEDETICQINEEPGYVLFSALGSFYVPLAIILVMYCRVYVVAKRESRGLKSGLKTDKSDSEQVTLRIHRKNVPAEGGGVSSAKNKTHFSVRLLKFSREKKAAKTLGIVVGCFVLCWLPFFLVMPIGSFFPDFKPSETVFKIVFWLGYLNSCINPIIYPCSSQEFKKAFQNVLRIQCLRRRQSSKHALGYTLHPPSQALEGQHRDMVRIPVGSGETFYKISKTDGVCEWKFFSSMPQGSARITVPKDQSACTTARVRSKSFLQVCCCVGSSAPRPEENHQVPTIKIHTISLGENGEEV

Rattus norvegicus [3] = organism: Rattus norvegicus; experiment: Selectivity ratio of Ki for alpha2 adrenergic receptor in rat brain cerebral cortex membranes to Ki for alpha1 adrenergic receptor in rat brain cerebral cortex membranes; format: cell membranes; in short: as §1
[4] = target: T3, Alpha-1B adrenergic receptor (Homo sapiens, UniProt P35368); experiment: Intrinsic activity at human alpha1B adrenergic receptor expressed in CHOK1 cells co-expressing aequorin assessed as inhibition of agonist induced calcium mobilization preincubated for 15 mins followed by agonist addition measured for 20 secs in presence of coelenterazine H by luminescence assay; format: cell-based, CHO-K1
T3 sequence (P35368 whole entry): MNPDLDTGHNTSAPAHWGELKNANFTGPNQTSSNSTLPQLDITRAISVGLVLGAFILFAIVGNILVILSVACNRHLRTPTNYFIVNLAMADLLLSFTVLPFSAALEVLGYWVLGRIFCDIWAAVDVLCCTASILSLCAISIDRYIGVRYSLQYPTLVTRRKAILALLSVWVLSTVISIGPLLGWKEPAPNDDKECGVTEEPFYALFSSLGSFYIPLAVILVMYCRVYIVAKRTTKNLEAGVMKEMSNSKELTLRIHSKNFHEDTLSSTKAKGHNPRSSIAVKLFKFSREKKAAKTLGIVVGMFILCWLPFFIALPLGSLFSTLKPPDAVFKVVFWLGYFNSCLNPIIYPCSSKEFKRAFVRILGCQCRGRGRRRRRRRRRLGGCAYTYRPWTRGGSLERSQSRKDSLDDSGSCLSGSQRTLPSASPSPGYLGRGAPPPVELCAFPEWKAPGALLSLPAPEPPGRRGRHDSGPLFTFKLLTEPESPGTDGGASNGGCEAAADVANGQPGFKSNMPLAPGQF
In short: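 Frozen ready-to-use cells stably expressing α1B receptor and aequorin, resuspended in assay buffer with 5 µM coelenterazine h and rotated overnight at rt in the dark. Diluted to 5000 cells/20 µL. Agonist mode: cells injected onto ligands, light recorded 20 s. Antagonist mode: 15 min with compound at room temperature, then agonist at 3× EC80 final, light recorded 20 s. Mean EC50 from three experiments.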

Rattus norvegicus [5] = experiment: Hypotensive activity in normotensive anesthetized Wistar rat assessed as decrease in diastolic blood pressure at 2 mg/kg, iv administered as single dose measured 60 mins post dose relative to control; format: functional; conditions: 1 h
In short: (§2)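 Male Wistar rats (200–250 g), groups of six, anaesthetized with thiopental 70 mg/kg ip. Left carotid artery cannulated with heparinized saline-filled tubing for pressure recording. Compounds dissolved in water and given once iv. Blood pressure taken at 0 min (control) and over 60 min afterward. Data as mean ± SEM, analysed by one-way ANOVA with Dunnett's test against 0 min.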

Rattus norvegicus [6] = experiment: Hypotensive activity in normotensive anesthetized Wistar rat assessed as decrease in systolic blood pressure at 2 mg/kg, iv administered as single dose measured 60 mins post dose relative to control; format: functional; conditions: 1 h; in short: as §2

| Compound | Ki [1] | Ki [2] | Ratio Ki (Rattus norvegicus [3]) | EC50 [4] | inhibition in vivo at 2 mg/kg (Rattus norvegicus [5]) | inhibition in vivo at 2 mg/kg (Rattus norvegicus [6]) |
| --- | --- | --- | --- | --- | --- | --- |
| COc1ccccc1OCCN1CC[C@H](NS(=O)(=O)c2cc(Cl)ccc2F)C1 | > 10000 nM | 214 nM | – | – | – | – |
| CC(C)Oc1ccccc1OCCN1CC[C@H](NS(=O)(=O)c2cccc(Cl)c2F)C1 | > 10000 nM | 92 nM | > 109 | – | – | – |
| COc1ccccc1OCCN1CCC(NS(=O)(=O)c2cccc3cccnc23)CC1 | 131 nM | 93 nM | 1 | – | – | – |
| CCOc1ccccc1OCCN[C@H](C)Cc1ccc(OC)c(S(N)(=O)=O)c1 [TAMSULOSIN] | – | – | – | 0.13 nM | 11 to 18% | 11 to 17% |
| COc1ccccc1OCCN1CC[C@@H](NS(=O)(=O)c2cc(Cl)ccc2F)C1 | 2354 nM | 289 nM | 8 | – | – | – |
| COc1ccccc1OCCN1CCC(NS(=O)(=O)c2cc(Cl)ccc2F)CC1 | 129 nM | 34 nM | 4 | – | – | – |
| CC(C)Oc1ccccc1OCCN1CCC(CNS(=O)(=O)c2cncc3ccccc23)CC1 | 578 nM | 67 nM | 9 | – | – | – |
| CC(C)Oc1ccccc1OCCN1CC[C@@H](NS(=O)(=O)c2cc(Cl)ccc2F)C1 | 398 nM | 106 nM | 4 | – | – | – |
| COc1ccccc1OCCN1CC[C@@H](NS(=O)(=O)c2cccc(Cl)c2F)C1 | 1944 nM | 241 nM | 8 | – | – | – |
| CC(C)Oc1ccccc1OCCN1CCC(CNS(=O)(=O)c2cc(Cl)ccc2F)CC1 | 870 nM | 133 nM | 7 | – | – | – |
| CC(C)Oc1ccccc1OCCN1CC[C@H](NS(=O)(=O)c2cc(Cl)ccc2F)C1 | > 10000 nM | 242 nM | > 41 | – | – | – |
| CC(C)Oc1ccccc1OCCN1CC[C@@H](NS(=O)(=O)c2cccc(Cl)c2F)C1 | 378 nM | 176 nM | 2 | – | – | – |
| COc1ccccc1OCCN1CC[C@H](NS(=O)(=O)c2cccc(Cl)c2F)C1 | > 10000 nM | 348 nM | > 29 | – | – | – |
| CC(C)Oc1ccccc1OCCN1CCC(NS(=O)(=O)c2cccc(Cl)c2F)CC1 | 188 nM | 131 nM | 1 | – | – | – |
| CC(C)Oc1ccccc1OCCN1CCC(CNS(=O)(=O)c2ccc(F)cc2)CC1 | 416 nM | 77 nM | 5 | – | – | – |
| CC(C)Oc1ccccc1OCCN1CCC(NS(=O)(=O)c2cccc3cccnc23)CC1 | 194 nM | 73 nM | 3 | – | – | – |
| CC(C)Oc1ccccc1OCCN1CCC(NS(=O)(=O)c2cc(Cl)ccc2F)CC1 | 293 nM | 118 nM | 3 | – | – | – |
